# Assay results as given in ChEMBL document CHEMBL1795206, “Selective non zinc binding inhibitors of MMP13” (Bioorg Med Chem Lett, 2011).
# How the values were obtained:
# [1] = Chemical stability of the compound assessed as half life at pH 4 to 10; type: physicochemical; conditions: buffer
# [2] = Photolytic stability of the compound in phosphate buffer at pH 7 up to 4 hrs by LC-UV-MS analysis; type: physicochemical; conditions: pH 7, 4 h
# [3] = Intrinsic clearance in human liver microsomes; type: ADME, Microsome
# [4] = Intrinsic clearance in Sprague-Dawley rat hepatocytes measured per 10^6 cells; type: ADME, cell-based, Liver, Hepatocyte
# [5] = Clearance in rat at 2 mg/kg, iv; type: ADME, organism-based; set-up: dose 2 mg/kg, route intravenous; conditions: in vivo
# Outline: (§1)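 Rats dosed intravenously at 2 mg/kg, n = 2 animals. Clearance is reported in ml/min/kg, half-life in h and steady-state volume of distribution in l/kg.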
# [6] = Half life in rat at 2 mg/kg, iv; type: ADME, organism-based; set-up: dose 2 mg/kg, route intravenous; conditions: in vivo; outline: as §1
# [7] = Volume of distribution at steady state in rat at 2 mg/kg, iv; type: ADME, organism-based; set-up: dose 2 mg/kg, route intravenous; conditions: in vivo, read-out: Vdss; outline: as §1
Structure (SMILES),half-life [1] [days],Stability [2],further results
O=C(NCc1ccncc1)c1ccc(Oc2ccc(C#C[C@]3(O)CN4CCC3CC4)cc2)cc1,> 41.7,Stable,
Cc1ccc(Oc2ccc(C(=O)NCCc3ccncc3)cc2)cc1,> 41.7,,
COc1ccc(C(=O)NCc2ccncc2)cc1,> 41.7,Stable,
O=C(NCc1ccncc1)c1ccc(Oc2ccc([N+](=O)[O-])cc2)cc1,> 41.7,Stable,
COc1cc(Oc2ccc(C(=O)NCc3ccncc3)cc2)ccc1[N+](=O)[O-],> 41.7,Stable,
O=C(NCc1ccncc1)c1ccc(Oc2ccc(C#C[C@@]3(O)CN4CCC3CC4)cc2)cc1,> 41.7,Stable,
O=C(NCc1ccncn1)c1ccc(Oc2ccc(C#C[C@]3(O)CN4CCC3CC4)cc2)cc1,> 41.7,Stable,microsomal CLint [3]: < 2 µL/min/mg; hepatocyte CLint [4]: 3 µL/min/1e6 cells; clearance [5]: 17 mL/min/kg; half-life [6]: 0.1 days; Vd [7]: 2.4 L/kg
O=C(NCc1ccncn1)c1ccc(Oc2ccc(C#C[C@@]3(O)CN4CCC3CC4)cc2)cc1,> 41.7,Stable,
O=C(NCc1ccncn1)c1ccc(Oc2ccc(CCC3(O)CN4CCC3CC4)cc2)cc1 (stereo not given),> 41.7,Stable,
O=C(NCc1ccncn1)c1ccc(Oc2ccc(/C=C/C3(O)CN4CCC3CC4)cc2)cc1 (stereo not given),> 41.7,Stable,
COC1(C#Cc2ccc(Oc3ccc(C(=O)NCc4ccncn4)cc3)cc2)CN2CCC1CC2 (stereo not given),> 41.7,Stable,
O=C(NCc1ccncc1)c1ccc(Oc2ccc(C#CC3(O)CN4CCC3CC4)cc2)cc1 (racemic),> 41.7,Stable,

# The next lines start with results.
half-life [1] [days],Stability [2],Structure (SMILES),further results
> 41.7,,Cc1ccc(Oc2ccc(C(=O)NCc3ccncc3)cc2)cc1,
> 41.7,Stable,O=C(NCc1ccncc1)c1ccc(Oc2ccccc2)cc1,
> 41.7,Stable,O=C(NCc1ccncc1)c1ccc(OCc2ccccc2)cc1,
> 41.7,,Cc1ccc(Oc2ccc(C(=O)NCc3cccnc3)cc2)cc1,
> 41.7,,Cc1ccc(Oc2ccc(C(=O)NCc3ccccc3)cc2)cc1,
> 41.7,,COc1cccc(CNC(=O)c2ccc(Oc3ccc(C)cc3)cc2)c1,
> 41.7,,Cc1ccc(Oc2ccc(C(=O)N(C)Cc3ccncc3)cc2)cc1,
> 41.7,,Cc1ccc(Oc2ccc(C(=O)NCC3CCCCC3)cc2)cc1,
> 41.7,,Cc1ccc(Oc2ccc(C(=O)NCCO)cc2)cc1,
> 41.7,Stable,Cc1ccc(Oc2ccc(C(=O)NCCCN(C)C)cc2)cc1,
> 41.7,Stable,CNC(=O)c1ccc(Oc2ccc(C)cc2)cc1,
> 41.7,Stable,O=C(NCc1ccncc1)c1ccc(-c2ccccc2)cc1,
> 41.7,Stable,O=C(NCc1ccncc1)c1ccc(OCCc2ccccc2)cc1,
> 41.7,Stable,N#Cc1ccccc1Oc1ccc(C(=O)NCc2ccncc2)cc1,
> 41.7,Stable,CNC(=O)c1ccc(Oc2ccc(C(=O)NCc3ccncc3)cc2)cc1,
> 41.7,Stable,O=C(NCc1ccncc1)c1ccc(Oc2ccc(/C=C/C3=CN4CCC3CC4)cc2)cc1,
> 41.7,Stable,O=C(NCc1ccncn1)c1ccc(Oc2ccc(/C=C/C3=CN4CCC3CC4)cc2)cc1,
